Compound activity (PubChem)
TAAR1 antagonist: human TAAR1 antagonists, primary screen, Fluo-8 calcium fluorescence, CHO RD-HGA16 cells; Trace amine-associated receptor 1 (Homo sapiens), Q96RJ0; antagonist; inhibition, % at 3 µM; actives 1.5% (n = 360,000);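 active = inhibition above a per-plate cutoff, the mean inhibition of test compounds on that plate plus 3 SD, cut at about 49% in these data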;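 note: 0% = DMSO plus EC80 beta-PEA response and 100% = DMSO alone without agonist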
Target sequence (Q96RJ0 whole entry, looked up): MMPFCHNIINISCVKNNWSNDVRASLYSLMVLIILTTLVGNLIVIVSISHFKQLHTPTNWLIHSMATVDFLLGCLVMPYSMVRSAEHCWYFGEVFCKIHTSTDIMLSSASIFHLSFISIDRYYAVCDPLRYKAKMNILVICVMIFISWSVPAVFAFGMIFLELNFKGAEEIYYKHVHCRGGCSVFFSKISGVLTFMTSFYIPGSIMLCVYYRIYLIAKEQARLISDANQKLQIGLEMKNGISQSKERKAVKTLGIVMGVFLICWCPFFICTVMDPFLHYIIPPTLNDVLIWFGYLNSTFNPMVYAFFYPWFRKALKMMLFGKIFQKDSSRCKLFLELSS
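test system = CHO RD-HGA16 cells bearing hTAAR1 | replication = singlicate | controls = DMSO-only wells and EC80 β-PEA-stimulated wells | reagent = EC80 β-phenethylamine stimulus | read-out basis = percent inhibition of PEA-evoked calcium signal, max/basal emission ratio | schedule = seeding 17-24 h prior, 75-min 37 °C, 30-min RT dye loading | signal = kinetic Fluo-8 calcium fluorescence measurement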
OX1R antag-1: OX1R (HCRTR1) antagonists, primary screen, fluorescence, CHO/OX1R cells, Fluo-8 calcium, orexin A; Orexin/Hypocretin receptor type 1 (Homo sapiens), O43613; Fluo-8 calcium fluorescence; inhibition, % at 5 µM; actives 0.43% (n = 330,000); AID 434989, 2010;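 active = inhibition above its plate's threshold, mean inhibition of all tested compounds on the plate plus 3 SD, cut at about 37% in these data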;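 note: 0% = orexin A challenge wells and 100% = SB-334867-A antagonist wells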
GalR3 antagonist: GalR3 antagonists in HEK293 cells, primary screen, cell-based, fluorescence readout; inhibition, % at 3 µM; actives 0.44% (n = 360,000); HEK293 GalR3-CNG cAMP membrane potential fluorescence; galR3 body fused to GalR1 C-terminus; Galanin receptor type 3 (Homo sapiens), O60755;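 active = inhibition above the screen-wide average plus 3 SD, cut at about 13% in these data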;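 note: forskolin and galanin both at EC90 stimulate the cells; cAMP rise reported by CNG channel membrane potential dye signal; 0% = forskolin plus galanin with DMSO and 100% = forskolin alone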
Target sequence (O60755 1-299 limits assumed): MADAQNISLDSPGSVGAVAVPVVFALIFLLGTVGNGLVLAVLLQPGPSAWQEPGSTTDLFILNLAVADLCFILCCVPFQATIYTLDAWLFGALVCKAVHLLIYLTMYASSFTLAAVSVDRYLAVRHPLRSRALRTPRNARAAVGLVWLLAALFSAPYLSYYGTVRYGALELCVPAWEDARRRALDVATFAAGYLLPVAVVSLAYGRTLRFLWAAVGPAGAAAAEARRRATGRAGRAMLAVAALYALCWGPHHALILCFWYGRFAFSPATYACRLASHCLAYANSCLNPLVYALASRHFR
OX1R antag-2: antagonists of human orexin 1 receptor (OX1R) | Orexin/Hypocretin receptor type 1 (Homo sapiens), O43613 | OX1R-expressing cells, FRET antagonist read-out | inhibition, % at 6.6 µM | actives 1.8% (n = 330,000); in the data active = inhibition mostly above about 38%, no sharp cut-off; inactive = mostly below about 40%;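 note: 0% = agonist challenge alone and 100% = reference antagonist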
TAAR1 ag: human TAAR1 agonists, primary screen, Fluo-8 calcium fluorescence, CHO RD-HGA16 cells; Trace amine-associated receptor 1 (Homo sapiens), Q96RJ0; vehicle wells 0%, saturating PEA agonist 100%; activation, % at 3 µM; actives 0.99% (n = 360,000); AID 624467, 2012;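 active = activation above the mean activation of all test compounds in the run plus 3 SD, cut at about 38% in these data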
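Repeats: no replicates (n 1) | Material: CHO-derived RD-HGA16 cells with stable Gα16 and human TAAR1 | Technique: Kinetic Fluo-8 calcium fluorescence | Schedule: 17-24 h seeding, 75 min 37 °C dye, 30 min RT | Evaluation: % activation from peak over basal fluorescence ratio, DMSO-to-PEA scaled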
CHO parental Ca: ATP-evoked calcium signal inhibitors, parental CHO, primary screen, counter-screen for OX1R antagonist project, cell-based, fluorescence, Fluo-8 calcium dye. parental CHO-K1, ATP-induced calcium, Fluo-8 fluorescence. inhibition, % at 5.6 µM. actives 0.63% (n = 330,000);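 active = inhibition above that plate's mean sample inhibition plus 3 SD, cut at about 26% in these data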;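 note: 0% = ATP-challenged DMSO wells and 100% = DMSO wells without ATP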
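Test system: parental CHO cells; detection: calcium-sensitive Fluo-8 fluorescence; evaluation: percent inhibition of calcium signal; also added: ATP as calcium-mobilizing challenge; repeats: one well per compound; control set: ATP-challenged DMSO wells low, unchallenged DMSO wells high; compound: single nominal dose of 5.6 µM per compound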
OX1R HTRF conf: OX1R (HCRTR1) antagonists, confirmation, cell-based, HTRF. shares compounds with OX1R antag-2. OX1R-expressing cells, HTRF antagonist assay. inhibition, % at 6.6 µM. actives 49% (n = 1,800). AID 492964, 2010; in the data active = inhibition above about 55%;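 note: CHO cells expressing OX1R stimulated with orexin A at about EC80; 0% = agonist challenge alone and 100% = reference antagonist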
CHO-K1 HTRF: signal inhibition in parental CHO-K1 cells, counter-screen for OX1R antagonist project, cell-based, HTRF | inhibition, % at 6.6 µM | shares compounds with OX1R antag-2 | actives 48% (n = 1,800) | HTRF counterscreen | AID 493232, 2011; in the data active = inhibition above about 17%;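 note: 0% = agonist challenge with vehicle and 100% = vehicle alone without agonist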
* = called active by the depositor; x = no result given. Hits are enriched below; roughly 4.2% of the tested compounds scored in any of these assays.

SMILES	TAAR1 antagonist	OX1R antag-1	GalR3 antagonist	OX1R antag-2	TAAR1 ag	CHO parental Ca	OX1R HTRF conf	CHO-K1 HTRF
COc1ccc(C(=O)N/N=C(\C)c2cccc(NC(=O)c3ccc(F)cc3)c2)c(OC)c1	10	-25	-1	30	1	-11	x	x
COc1ccccc1OC(=O)c1cc2ccccc2oc1=O	-4	-14	-9	19	0	-4	x	x
CCN(CC(=O)Nc1sc2c(c1C#N)CCCC2)Cc1nc2ccccc2c(=O)[nH]1	28	24	1	83*	5	-14	58*	0
O=C(CSc1ncnc2nc[nH]c12)c1ccc2ccccc2c1	21	23	-1	84*	23	-2	34	-1
O=C(CCn1[nH]c(=O)c2ccccc2c1=O)OC1CCCCC1	18	-12	2	2	5	4	x	x
Cn1c(/C(C#N)=C(\O)c2ccccc2Cl)nc2ccccc21	-21	-9	5	45	-1	-12	x	x
O=C(Nc1ccc(Oc2ccc3ccccc3c2)cc1)c1ccco1	27	3	-4	32	1	27	x	x
c1ccc(-c2[nH]ncc2CN2CCc3ccccc3C2)cc1	-15	-25	3	4	24	-19	x	x
Cc1nc(-c2ccc([N+](=O)[O-])cc2)sc1C(=O)O	-9	-10	-4	156*	0	-8	48	76*
Cc1ccc(C)c(C(C)NC(=O)CC#N)c1 (configuration not stated)	3	-15	-2	4	1	-10	x	x
C=CCN(CC=C)c1cnn(-c2nc3ccccc3[nH]2)c(=O)c1Cl	14	-8	-6	18	15	-16	x	x
O=C(NNC(=O)c1ccc([N+](=O)[O-])cc1Cl)c1ccncc1	-10	-11	0	103*	0	-6	39	44*
COC(=O)[C@]12CCCCC=C1N(Cc1cccc3ccccc13)C(=O)[C@H](CC(=O)NCC1CCCCC1)C2	38	x	-6	x	-1	x	x	x
CC(C)(C)n1cnnc1Sc1ncccc1[N+](=O)[O-]	-8	-9	-4	85*	3	-6	32	29*
Cc1ccc(O)c(NC(=O)c2cc(-c3ccccc3Cl)on2)c1	-12	16	-8	90*	-1	-3	83*	7
O=C(NC1CCCCC1)c1sc(=S)n2c1[nH]c(=O)c1ccccc12	-10	-17	-4	82*	30	-3	56*	10
COc1cccc2oc3ccc(C#Cc4ccccn4)cc3c(=O)c12	17	4	-3	85*	8	-17	91*	0
COc1ccc(-c2ccc(/C=C3/C(=N)N4C(C)=CSC4=NC3=O)o2)c([N+](=O)[O-])c1	41	11	-10	91*	11	-10	58*	18*
Clc1ccccc1Nc1nc(-c2cccnc2)cs1	2	-24	-5	84*	-4	-5	77*	9
COc1ccc(C(=O)O)cc1NS(=O)(=O)c1cccc2nsnc12	-16	-9	-1	116*	14	-15	42	30*
COCCCn1c(=N)c(C(=O)NCC2CCCO2)cc2c(=O)n3ccccc3nc21 (configuration not stated)	-2	-12	-3	93*	10	-18	48	65*
CCCN1CCN(c2ccc([N+](=O)[O-])cc2C#N)CC1	8	-19	-9	83*	3	-13	39	46*
CNc1cc([N+](=O)[O-])ccc1N/C=C/C(=O)c1ccc2c(c1)OCO2	-15	-11	-5	30	2	-4	x	x
NC(=O)C1CCN(C(=O)c2cc(-c3ccccc3Cl)nc3ccccc23)CC1	13	0	0	15	4	-12	x	x
O=C(NCCCn1ccnc1)c1cc([N+](=O)[O-])cc([N+](=O)[O-])c1	8	-13	-2	105*	2	-9	58*	87*
SMILES	TAAR1 antagonist	OX1R antag-1	GalR3 antagonist	OX1R antag-2	TAAR1 ag	CHO parental Ca	OX1R HTRF conf	CHO-K1 HTRF
CCCCN1C=CC(=C2N=c3cccc([N+](=O)[O-])c3=N2)C=C1	11	-1	1	157*	1	6	59*	100*
Cc1cccc(NC(=O)Nc2ccc(C#N)cc2)n1	-3	-18	2	11	4	-16	x	x
CC1CN(c2ccc([N+](=O)[O-])nc2)CC(C)O1 (configuration not stated)	-16	-5	-1	82*	0	15	36	47*
CCN(CC)C(=S)NC(=O)c1ccc(F)cc1	-1	-7	-4	10	4	7	x	x
N/C(=N\OC(=O)Nc1ccccc1)c1ncc([N+](=O)[O-])s1	-16	-14	-1	127*	1	1	51	79*
O=C1OCc2cccc([N+](=O)[O-])c21	-4	5	0	79*	1	3	31	33*
CN(C)c1ccc(N=Nc2ccc3ncccc3c2)cc1	19	x	-4	x	2	x	x	x
O=[N+]([O-])c1ccccc1S(=O)(=O)NCc1ccc(F)cc1	7	-38	-3	19	0	3	x	x
O=C(CSc1cccc[n+]1[O-])Nc1c(Br)cc([N+](=O)[O-])cc1Br	-18	-3	0	118*	5	-15	40	54*
O=C1CSC(=S)N1/N=C/c1ccc(O)c(O)c1O	x	-2	x	84*	x	-3	16	-4
CCOc1ccc(C(=O)NCC(c2ccco2)N2CCc3ccccc3C2)cc1 (configuration not stated)	-65	-42	-4	23	7	-21	x	x
O=[N+]([O-])C1=CC=C2C(=NC3(CCCCC3)N2O)C1=NCCO	3	-2	-9	83*	1	-6	73*	112*
C[C@H]1CN([C@@H](C)CO)C(=O)c2cccc(NC(=O)C3CC3)c2O[C@H]1CN(C)Cc1ccc(C(F)(F)F)cc1	-7	-38	-1	10	1	-29	x	x
N=c1c(C(=O)NCCc2ccccc2)cc2c(=O)n3ccccc3nc2n1CC1CCCO1 (configuration not stated)	-13	-26	-9	88*	-2	-21	83*	62*
Cc1ccc(C(=O)c2c(C)oc3c2C(=O)C(=O)c2ccccc2-3)cc1	x	-7	x	135*	x	-31	70*	27*
